This note sets out measurements from ChEMBL document CHEMBL3588768, “Synthesis and bioactivity of tripolinolate A from Tripolium vulgare and its analogs” (Bioorg Med Chem Lett, 2015).

The test system of assay [1] is U-87 MG. Briefly: Induction of apoptosis in human U87MG cells assessed as bright blue nuclear pyknosis at 20 uM by DAPI staining. The class given is functional, cell-based. Particulars: U-87MG ATCC. The procedure, abridged:
(§1)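 U87-MG glioma cells were exposed to compound at 20 µM for 72 h, then double-stained with DAPI and propidium iodide. Cells were viewed by fluorescence microscopy. Condensed bright-blue DAPI nuclei were scored as apoptotic; red PI-stained cells were scored as necrotic.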

The test system of assay [2] is U-87 MG. As to the kind of experiment: Induction of apoptosis in human U87MG cells assessed as viable cells at 40 uM after 72 hrs by annexin V-FITC/PI staining-based flow cytometric analysis (reference value: 93.12%). The class given is functional, U-87MG ATCC. Particulars: read-out: Activity.
Assay [3] relates to U-87 MG. Briefly: Antiproliferative activity against human U87MG cells after 72 hrs by sulforhodamine B assay. The assay is classed as functional, cell-based, U-87MG ATCC. As to conditions: for inhibition: U-87MG ATCC. The procedure, abridged:
(§2)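 Sulforhodamine B assay on glioma (U251, U87-MG) and colorectal (HCT-15, SW620) cancer cells. Cells were exposed to a range of compound concentrations for 72 h, then stained with SRB. IC50 values were derived from the dose–response. Doxorubicin served as positive control.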
In general terms: The SRB assay estimates cell density from bound dye.

The test system of the next assay is SW-620. Briefly: Antiproliferative activity against human SW620 cells after 72 hrs by sulforhodamine B assay. Particulars: for IC50: SW-620, 72 h. The assay is classed as functional, cell-based. The procedure, abridged: as §2
Assay [4] relates to U-87 MG. As to the kind of experiment: Induction of apoptosis in human U87MG cells assessed as total apoptotic cells at 40 uM after 72 hrs by annexin V-FITC/PI staining-based flow cytometric analysis (reference value: 6.64%). The class given is functional, U-87MG ATCC. (In general: A flow cytometer gives signals particle by particle.)
The subject of assay [5] is U-87 MG. Briefly: Induction of apoptosis in human U87MG cells assessed as late apoptotic cells at 40 uM after 72 hrs by annexin V-FITC/PI staining-based flow cytometric analysis (reference value: 3.23%). The assay is classed as functional, U-87MG ATCC.
The next assay relates to Escherichia coli. Briefly: Antimicrobial activity against Escherichia coli after 5 to 12 hrs by micro broth dilution assay. The class given is functional, organism-based. A general note: Dilution methods test growth across graded concentrations, often in twofold steps.
The subject of a further assay is U-251. Briefly: Antiproliferative activity against human U251 cells after 72 hrs by sulforhodamine B assay. The class given is functional, cell-based. Particulars: for IC50: U-251, 72 h. Summed up:
as §2

The test system of a further assay is Staphylococcus aureus. As to the kind of experiment: Antimicrobial activity against Staphylococcus aureus after 5 to 12 hrs by micro broth dilution assay. The assay is classed as functional, organism-based.
For another assay, the system named is HCT-15. As to the kind of experiment: Antiproliferative activity against human HCT15 cells after 72 hrs by sulforhodamine B assay. The assay is classed as functional, cell-based. As to conditions: for IC50: HCT-15, 72 h. Summed up:
as §2

In assay [6] the test system is U-87 MG. As to the kind of experiment: Induction of apoptosis in human U87MG cells assessed as necrotic cells at 20 uM by PI staining. The class given is functional, cell-based. Particulars: U-87MG ATCC. The procedure, abridged: as §1
Assay [7] has as its system U-87 MG. As to the kind of experiment: Induction of apoptosis in human U87MG cells assessed as necrotic cells at 40 uM after 72 hrs by annexin V-FITC/PI staining-based flow cytometric analysis (reference value: […]). The assay is classed as functional, U-87MG ATCC.
In assay [8] the test system is U-87 MG. Briefly: Induction of apoptosis in human U87MG cells assessed as early apoptotic cells at 40 uM after 72 hrs by annexin V-FITC/PI staining-based flow cytometric analysis (reference value: 3.41%). The assay is classed as functional, U-87MG ATCC.
Assay [9] has as its system U-87 MG. As to the kind of experiment: Induction of apoptosis in human U87MG cells assessed as necrotic cells at 20 uM after 72 hrs by annexin V-FITC/PI staining-based flow cytometric analysis (reference value: 0.24%). The class given is functional, U-87MG ATCC.
Assay [10] relates to U-87 MG. As to the kind of experiment: Induction of apoptosis in human U87MG cells assessed as viable cells at 20 uM after 72 hrs by annexin V-FITC/PI staining-based flow cytometric analysis (reference value: 93.12%). The class given is functional, U-87MG ATCC. Particulars: read-out: Activity.
Assay [11] has as its system U-87 MG. Briefly: Induction of apoptosis in human U87MG cells assessed as early apoptotic cells at 20 uM after 72 hrs by annexin V-FITC/PI staining-based flow cytometric analysis (reference value: 3.41%). The class given is functional, U-87MG ATCC.
Assay [12] concerns U-87 MG. As to the kind of experiment: Induction of apoptosis in human U87MG cells assessed as total apoptotic cells at 20 uM after 72 hrs by annexin V-FITC/PI staining-based flow cytometric analysis (reference value: 6.64%). The class given is functional, U-87MG ATCC.
For assay [13], the system named is U-87 MG. Briefly: Induction of apoptosis in human U87MG cells assessed as late apoptotic cells at 20 uM after 72 hrs by annexin V-FITC/PI staining-based flow cytometric analysis (reference value: 3.23%). The class given is functional, U-87MG ATCC.

The source made the active and inactive calls. No cut-off for these calls is given here.

In the case of `COc1cc(/C=C/COC(C)=O)ccc1OC(C)=O`, the result with U-87 MG [1] and in the assay on U-87 MG [6] was Active. For the same molecule, the viability at 40 µM in the assay with U-87 MG [2] was 42.1%. Besides, the IC50 – broadly, the concentration that gives 50% inhibition – amounted to 1060 nM in the assay with U-87 MG [3], 360 nM in the assay on SW-620, 9710 nM in the assay on U-251 and 3260 nM with HCT-15. Further, the inhibition result in the assay on U-87 MG [3], with SW-620, with U-251 and in the assay with HCT-15 was “Dose-dependent effect” throughout. Moreover, the Activity in the assay with U-87 MG [4] is recorded as 57.33%; with U-87 MG [5], 35.71%; in the assay with U-87 MG [7], 0.57%; with U-87 MG [8] it was 21.62%. Also, the inhibition entry with Escherichia coli and in the assay with Staphylococcus aureus was “inactive” in each case.
In the case of `CC[C@H](C)C(=O)Oc1ccc(/C=C/COC(C)=O)cc1OC`, the outcome with U-87 MG [1] and in the assay with U-87 MG [6] was Active. Further, the Activity in the assay with U-87 MG [9] is given as 0.37%; in the assay on U-87 MG [11], 9.02%; in the assay on U-87 MG [12] it was 45.14%; with U-87 MG [13], 36.12%. Further, the viability at 20 µM with U-87 MG [10] stood at 54.5%. Moreover, the IC50 with U-87 MG [3] is 480 nM; in the assay with SW-620, 990 nM; in the assay with U-251, 12900 nM; with HCT-15 it was 4580 nM. Besides, the inhibition result in the assay on U-87 MG [3], in the assay on SW-620, with U-251 and in the assay on HCT-15 was “Dose-dependent effect” throughout. The inhibition result with Escherichia coli and in the assay on Staphylococcus aureus was “inactive” in each case.
